Compound activity as filed in PubChem.
OXTR ag – human OXTR agonists, primary screen, fluorescence, CHO-OTR cells, Fluo-8 calcium; Oxytocin receptor (Homo sapiens), P30559; activation, % at 3 µM; hit rate 0.32% among 320,000; Fluo-8 calcium fluorescence; normalized: DMSO 0%, oxytocin 100%;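 active = activation above the mean of all tested compounds plus 3 SD, cutoff set per screening run, cut at about 20% in these data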;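 also: peak over basal fluorescence ratio from a 100 s FLIPR kinetic read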
TAAR1 ag – human TAAR1 agonists, primary screen, Fluo-8 calcium fluorescence, CHO RD-HGA16 cells | Trace amine-associated receptor 1 (Homo sapiens), Q96RJ0 | vehicle wells 0%, saturating PEA agonist 100% | activation, % at 3 µM | hit rate 0.99% among 360,000;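 active = activation above the mean activation of all test compounds in the run plus 3 SD, cut at about 38% in these data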
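Assay system – CHO-derived RD-HGA16 cells with stable Gα16 and human TAAR1 · Compound dosing – one-point dosing at 3 µM (nominal) · Incubation – 17-24 h seeding, 75 min 37 °C dye, 30 min RT · Measured by – kinetic Fluo-8 calcium fluorescence · Control set – DMSO vehicle as 0%, PEA at EC100 as 100% · Repeats – single well for each compound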
TAAR1 antagonist – human TAAR1 antagonists, primary screen, Fluo-8 calcium fluorescence, CHO RD-HGA16 cells | inhibition, % at 3 µM | antagonist | hit rate 1.5% among 360,000;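 active = inhibition above a per-plate cutoff, the mean inhibition of test compounds on that plate plus 3 SD, cut at about 49% in these data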;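 also: 0% = DMSO plus EC80 beta-PEA response and 100% = DMSO alone without agonist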
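Test system – hTAAR1-expressing CHO RD-HGA16 cells, Gα16-coupled · Reagent – β-PEA at EC80 concentration, post-compound challenge · Compound dosing – 3 µM, single point · Timing – 140 s kinetic read after compound, 140 s after agonist · Detection – Fluo-8 intracellular calcium dye fluorescence, real-time kinetic reads · Control set – DMSO and EC80 PEA controls · Repeats – n of 1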
V1R ag counter – agonists of human V1a receptor, primary screen, counter-screen for OXTR agonist project, fluorescence, CHO-V1R cells; Vasopressin V1a receptor (Homo sapiens), P37288; Fluo-8 calcium fluorescence, agonist mode; 0% DMSO, 100% 3 nM vasopressin; hit rate 0.25% among 320,000; activation, % at 3 µM; AID 2797, 2010;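 active = activation above the mean activation of all tested compounds plus 3 SD, per screening run, cut at about 20% in these data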;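 also: signal is peak over basal fluorescence ratio across a 100 second FLIPR read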
Target sequence (P37288 whole entry, looked up): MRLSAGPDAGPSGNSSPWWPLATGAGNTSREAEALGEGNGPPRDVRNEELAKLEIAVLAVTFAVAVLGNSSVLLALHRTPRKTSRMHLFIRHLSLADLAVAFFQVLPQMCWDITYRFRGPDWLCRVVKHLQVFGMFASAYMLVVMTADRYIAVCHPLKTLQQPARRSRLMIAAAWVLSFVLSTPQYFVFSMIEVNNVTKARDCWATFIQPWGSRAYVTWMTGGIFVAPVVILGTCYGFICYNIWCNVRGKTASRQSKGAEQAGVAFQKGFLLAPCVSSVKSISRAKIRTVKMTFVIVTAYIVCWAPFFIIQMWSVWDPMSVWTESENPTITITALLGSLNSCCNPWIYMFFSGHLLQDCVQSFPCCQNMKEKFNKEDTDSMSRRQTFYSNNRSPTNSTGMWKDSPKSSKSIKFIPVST
OXTR potentiator – human OXTR potentiators, primary screen, fluorescence, CHO-OTR cells, Fluo-8 calcium; hit rate 0.061% among 320,000; Fluo-8 calcium fluorescence, potentiator mode; 0% = oxytocin EC15, 100% = EC100; Oxytocin receptor (Homo sapiens), P30559; AID 2445, 2010; activation, % at 3 µM;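 active = activation above that plate's cutoff, the mean activation of tested compounds plus 3 SD, cut at about 6.6% in these data, passing the limit was not always enough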;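 also: 100% uses oxytocin at 75 nM as the full agonist control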
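System: human OTR in CHO cells / Also added: sub-maximal oxytocin, roughly EC15 / Control set: EC15 oxytocin low, 75 nM oxytocin high / Schedule: 6 min compound pre-incubation at room temperature, 100 s kinetic read / Compound: single-point 3.0 µM / Replication: singlicate / Technique: Fluo-8 calcium dye fluorescence / Read-out basis: % activation of max/min ratio relative to oxytocin controls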
Numbers without * were called inactive; / = no result shown. The list is not random: actives were taken first. Their share in the collection is about 2.3%.

SMILES | OXTR ag | TAAR1 ag | TAAR1 antagonist | V1R ag counter | OXTR potentiator
Cc1ccc(NC(=O)CSCc2n[nH]c(=O)[nH]2)c(Br)c1 | 0 | 3 | 5 | 2 | -2
Cn1ncc2c(Nc3ccc([N+](=O)[O-])cc3)nc(Cl)nc21 | / | 41* | -2 | / | /
COc1ccccc1C(=O)NC(=S)Nc1ccc(N2CCN(C(=O)c3ccco3)CC2)cc1 | -1 | 4 | -4 | 3 | -15
CN(c1ccccc1)S(=O)(=O)c1cccc(C(=O)OCC(=O)NCc2ccco2)c1 | -1 | 4 | 2 | 1 | -9
Cc1ccc(C2C(/C=C3/SC(=S)NC3=O)=C(c3cccs3)Oc3ccccc32)cc1 (stereo not drawn) | 1 | 1 | 56* | 0 | -4
COc1cc(N2CCCC2)c(OC)cc1/C=C1/NC(=S)NC1=O | 48* | 45* | 51* | 36* | -9
CC1Cc2nc(SCC(=O)N3CCCCC3)n(C)c(=O)c2S1 (stereo not drawn) | / | 1 | -8 | / | /
CCOC(=O)C1CCCN(C(=O)CCCn2nnnc2CN2CCOCC2)C1 (stereo not drawn) | / | 40* | 22 | / | /
COc1ccc(-n2sc3ccc(F)cc3c2=O)cc1 | 12 | 50* | 45 | 10 | -5
CC(C)CCC(C)NC(=O)Cc1ccc(S(=O)(=O)N2CCOCC2)s1 (stereo not drawn) | -1 | 2 | -24 | 0 | -2
COc1cc2[nH]c(=O)n(C3CCCCC3)c(=O)c2cc1OC | 0 | 7 | -26 | -1 | -6
Cc1ccc2nc(N(CCCN(C)C)C(=O)c3ccc(S(=O)(=O)N4CCCCCC4)cc3)sc2c1 | 14 | 50* | 15 | 17 | -13
Cc1cc(=O)oc2c3c(cc(OCC(=O)Nc4ccc(CCO)cc4)c12)OC(C)(C)CC3 | -1 | 0 | 51* | -1 | -4
COc1cccc(N=Nc2ccc(O)c3ncccc23)c1 | -2 | 18 | 70* | 1 | 8
Cc1ccc(C2C(C#N)=C(N)SC(N)=C2C#N)c(C)c1 | 20* | / | / | 21* | -24
CC(C)(C)OC(=O)NCCCCCNC(=O)c1nc[nH]c1C(=O)NCCCCCNC(=O)OC(C)(C)C | 3 | 21 | 69* | 5 | -9
c1ccc(CNc2ccccn2)cc1 | 0 | 2 | 5 | -1 | -10
CN(C)c1ccc2c3c(cccc13)C(=O)N(c1ccccc1)C2=O | 2 | / | / | 5 | -17
C#CCN(C[C@H]1[C@H](OC(=O)Nc2c(C)noc2C)[C@H](OC(=O)Nc2c(C)noc2C)CN(C(=O)OC(C)C)N1C(=O)OC(C)C)S(=O)(=O)c1ccc(C)cc1 | / | 1 | 18 | / | /
COc1ccc(C2(c3ccc(OC)cc3)NC(=O)N(CC(=O)Nc3ccc(OC(F)F)cc3)C2=O)cc1 | 2 | 4 | -13 | 4 | -9
Cc1ccc(C(=O)OCC(=O)N2CCCC2)cc1 | 0 | -1 | -17 | 0 | -11
CCNc1c2c3c(cccc3n(C)c1=O)C(=O)c1ccccc1-2 | 140* | / | / | 181* | -35
O=C1NC[C@@H](Cc2cccc3ccccc23)N(CCc2cccc(F)c2)C1=O | / | 1 | -17 | / | /
CC1(C)OC2OC(C3COC(=O)O3)C(OC(=O)c3ccccc3)C2O1 (stereo not drawn) | / | 0 | 1 | / | /
CCN1CCN(c2ccc(S(=O)(=O)N3CCCCC3)cc2NC(=O)Cc2ccc(Cl)c(Cl)c2)CC1 | 86* | / | / | 49* | -18
SMILES | OXTR ag | TAAR1 ag | TAAR1 antagonist | V1R ag counter | OXTR potentiator
COc1ccc(C(C(O)C(=O)c2c[nH]c3ccccc23)N2CCN(c3ccc(OC)cc3)CC2)cc1 (stereo not drawn) | 10 | 38* | 9 | 6 | -12
Nc1cc2cccnc2cc1Cl | / | 2 | 23 | / | /
O=C(NC1CCCC1)C(c1ccco1)N1CCC(O)(c2ccc(Cl)cc2)CC1 (stereo not drawn) | / | 1 | -8 | / | /
FC(F)(F)c1ccc(N=Cc2sc(N3CCOCC3)nc2-c2ccccc2)cc1 | -1 | 1 | 12 | 1 | -7
CCN(CC)S(=O)(=O)c1cccc(C(=O)Nc2nc3cc4c(cc3s2)OCCO4)c1 | 0 | 4 | 52* | 2 | -9
Cc1ccccc1NC(=O)c1cc([N+](=O)[O-])ccc1NCCN1C(=O)CCC1=O | 0 | 4 | 6 | 0 | -2
CCOC(=O)c1sc2nc(CSc3ccccc3)nc(N3CCC(C(N)=O)CC3)c2c1C | 0 | 22 | 39 | 1 | -8
CCOC(=O)c1c(C)[nH]c(C(=O)COC(=O)/C=C/c2ccc(OC(F)F)cc2)c1C | 0 | 0 | -3 | 0 | -2
Nc1cccc(N2C(=O)c3cccc4c(N)ccc(c34)C2=O)c1 | 28* | 25 | 20 | 47* | -12
COc1ccc(CCNC(=O)Cn2cnc3sc(C)c(-c4ccc(F)cc4)c3c2=O)cc1OC | 20* | 54* | 11 | 23* | -36
CC(C)(C)C(=O)NC(=S)NNC(=O)c1ccc(-c2ccccc2)cc1 | 108* | / | / | 117* | -11
O=C(Nc1cccc(C(=O)Nc2cccc(Br)c2)c1)c1ccccc1 | 9 | 16 | 62* | 10 | -20
O=C(/C=C/c1ccc(F)cc1)c1cc(Br)ccc1O | -2 | -2 | -5 | -2 | -5
CCOC(=O)N1CCN(C2OC(=O)c3ccccc32)CC1 (stereo not drawn) | 0 | 38* | -6 | 3 | -5
Cc1ccc(-c2nn(-c3ccccc3)cc2CN(Cc2ccccc2)C(=O)c2ccco2)o1 | 0 | 8 | 56* | 1 | -5
CC(=NO)C1CCC2C3CCC4=CC(=NO)CCC4(C)C3C(O)CC12C (stereo not drawn) | / | 21 | 67* | / | /
COc1ccc(C(=O)NCC2OCCc3ccccc32)cc1 (stereo not drawn) | 0 | 2 | -7 | 1 | -2
COc1ccc(NC(=O)c2cc(S(=O)(=O)N3CCOCC3)ccc2C)cc1S(=O)(=O)N1CCOCC1 | 1 | 1 | 14 | 1 | -2
CCN(c1cccc(C)c1)S(=O)(=O)c1ccc2c3c(cccc13)C(=O)N2 | -2 | 10 | 54* | -1 | -17
O=C(/C=C/c1ccco1)Nc1ccccc1N1CCCCC1 | -2 | 6 | -2 | 0 | 2
CC(Oc1ccc(Cl)cc1Cl)c1nc(-c2ccc(NC(=O)c3cccnc3)cc2)no1 (stereo not drawn) | 3 | 9 | 57* | 1 | -8
COc1ccc(CNCCNC(=O)c2nonc2N)cc1OC | 2 | 15 | 1 | 1 | 3
